Columns and labels:
Plasmodium falciparum [1] = test: (§1) In vitro inhibitory concentration against chloroquine-resistant Plasmodium falciparum K1; assay type: functional, organism-based
Summary of the method: (§2)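 48 h growth assay in human erythrocytes (2% parasitemia, 0.5% haematocrit) in RPMI 1640 with 25 mM HEPES, 32 mM NaHCO3 and 10% human serum, under 3% O2/4% CO2/93% N2 at 37 °C. DMSO stocks diluted in medium; triplicates. 0.5 μCi [3H]-hypoxanthine added at 24 h, uptake counted 24 h later. IC50 by probit interpolation of log dose–response versus drug-free controls.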

Plasmodium falciparum [2] = test: In vitro inhibitory concentration against chloroquine-sensitive Plasmodium falciparum HB3; assay type: functional, organism-based; summary of the method: as §2
Mus musculus [3] = organism: Mus musculus; test: 50% effective dose against Plasmodium yoelii in mice (Mus musculus); assay type: functional
Mus musculus [4] = organism: Mus musculus; test: 90% effective dose against Plasmodium yoelii in mice (Mus musculus); assay type: functional
Mus musculus [5] = test: 50% effective dose for antimalarial activity (in vivo) against Plasmodium berghei; assay type: functional
Summary of the method: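 Male Swiss albino mice, 18-22 g, infected ip with 10^7 P. berghei NS parasitized erythrocytes. Dosed ip or orally once daily for 4 days from the day of infection, in methanol/PBS/DMSO (2:5:3 v/v). Parasitemia read the day after the last dose. ED50 (50% suppression versus vehicle controls) taken from a plot of log dose against parasitemia.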

Plasmodium falciparum [6] = test: as §1; assay type: functional, organism-based; summary of the method: as §2; remark: listed apart in the source

## C[C@H]1[C@@H](OCc2ccc(CN3CCN(c4ccc(C(F)(F)F)cc4)CC3)cc2)O[C@@H]2OC3(C)CCC4[C@H](C)CC[C@@H]1[C@]42OO3 (single isomer, unassigned)
Plasmodium falciparum [1]
  IC50: 12.5 nM
Plasmodium falciparum [2]
  IC50: 8.1 nM

## C[C@H]1[C@@H](CCN2CCN(c3cccc(C(F)(F)F)c3)CC2)O[C@@H]2OC3(C)CCC4[C@H](C)CC[C@@H]1[C@]42OO3 (single isomer, unassigned)
Plasmodium falciparum [1]
  IC50: 6.19 nM
Mus musculus [3]
  ED50: < 10 mg/kg
Mus musculus [4]
  ED90: < 10 mg/kg
Mus musculus [5]
  ED50: 3.12 mg/kg

## C[C@H]1[C@@H](CCN2CCN(c3ccc(Cl)cc3)CC2)O[C@@H]2O[C@]3(C)CC[C@H]4[C@H](C)CC[C@@H]1[C@@]24OO3
Plasmodium falciparum [1]
  IC50: 8.16 nM

## C[C@H]1[C@@H](OCc2cccc(CN3CCN(c4cccc(C(F)(F)F)c4)CC3)c2)O[C@@H]2OC3(C)CCC4[C@H](C)CC[C@@H]1[C@]42OO3 (single isomer, unassigned)
Plasmodium falciparum [1]
  IC50: 22.5 nM

## CO[C@H]1O[C@@H]2O[C@@]3(C)CC[C@H]4[C@H](C)CC[C@@H]([C@H]1C)[C@@]24OO3 [ARTEMETHER]
Plasmodium falciparum [1]
  IC50: 6.5 nM
Plasmodium falciparum [2]
  IC50: 9.2 nM
Plasmodium falciparum [6]
  IC50: 7.94 nM

## C[C@H]1[C@@H](OCc2cccc(CN3CCN(c4ccc([N+](=O)[O-])cc4)CC3)c2)O[C@@H]2OC3(C)CCC4[C@H](C)CC[C@@H]1[C@]42OO3 (single isomer, unassigned)
Plasmodium falciparum [1]
  IC50: 4.3 nM
Plasmodium falciparum [2]
  IC50: 4.3 nM

## C[C@H]1[C@@H](OCc2cccc(CN3CCN(c4ccccc4)CC3)c2)O[C@@H]2OC3(C)CCC4[C@H](C)CC[C@@H]1[C@]42OO3 (single isomer, unassigned)
Plasmodium falciparum [1]
  IC50: 6.6 nM
Plasmodium falciparum [2]
  IC50: 3.4 nM

## C[C@H]1[C@@H](CCN2CCN(Cc3ccccc3)CC2)O[C@@H]2OC3(C)CCC4[C@H](C)CC[C@@H]1[C@]42OO3 (single isomer, unassigned)
Plasmodium falciparum [1]
  IC50: 4.22 nM
Mus musculus [3]
  ED50: < 10 mg/kg
Mus musculus [4]
  ED90: > 10 mg/kg

## C[C@H]1[C@@H](CCN2CCN(c3ccc(F)cc3)CC2)O[C@@H]2OC3(C)CCC4[C@H](C)CC[C@@H]1[C@]42OO3 (single isomer, unassigned)
Plasmodium falciparum [1]
  IC50: 5.96 nM
Mus musculus [3]
  ED50: < 10 mg/kg
Mus musculus [4]
  ED90: 10 mg/kg

## C[C@H]1[C@@H](CCN2CCCCC2)O[C@@H]2OC3(C)CCC4[C@H](C)CC[C@@H]1[C@]42OO3 (single isomer, unassigned)
Plasmodium falciparum [1]
  IC50: 4.83 nM

## C[C@H]1[C@@H](OCc2ccc(CN3CCN(c4ccc([N+](=O)[O-])cc4)CC3)cc2)O[C@@H]2OC3(C)CCC4[C@H](C)CC[C@@H]1[C@]42OO3 (single isomer, unassigned)
Plasmodium falciparum [1]
  IC50: 138 nM

## C[C@H]1[C@@H](OCc2ccc(CN3CCN(Cc4ccccc4)CC3)cc2)O[C@@H]2O[C@]3(C)CC[C@H]4[C@H](C)CC[C@@H]1[C@@]24OO3
Plasmodium falciparum [1]
  IC50: 3.8 nM
Plasmodium falciparum [2]
  IC50: 1.8 nM

## C[C@H]1[C@@H](OCc2ccc(CN3CCN(c4ccc(F)cc4)CC3)cc2)O[C@@H]2OC3(C)CCC4[C@H](C)CC[C@@H]1[C@]42OO3 (single isomer, unassigned)
Plasmodium falciparum [1]
  IC50: 6.3 nM
Plasmodium falciparum [2]
  IC50: 2.3 nM

## C[C@H]1[C@@H](OCc2ccc(CN3CCN(c4ccccc4)CC3)cc2)O[C@@H]2OC3(C)CCC4[C@H](C)CC[C@@H]1[C@]42OO3 (single isomer, unassigned)
Plasmodium falciparum [1]
  IC50: 8.2 nM

## C[C@H]1[C@@H](CCN2CCN(c3ccc([N+](=O)[O-])cc3)CC2)O[C@@H]2OC3(C)CCC4[C@H](C)CC[C@@H]1[C@]42OO3 (single isomer, unassigned)
Plasmodium falciparum [1]
  IC50: 4.29 nM
Mus musculus [3]
  ED50: < 10 mg/kg
Mus musculus [4]
  ED90: > 10 mg/kg

## C[C@H]1[C@@H](CCN2CCN(c3ccccc3)CC2)O[C@@H]2OC3(C)CCC4[C@H](C)CC[C@@H]1[C@]42OO3 (single isomer, unassigned)
Plasmodium falciparum [1]
  IC50: 3.15 nM
Mus musculus [3]
  ED50: < 10 mg/kg
Mus musculus [4]
  ED90: > 10 mg/kg

## C[C@H]1[C@@H](OCc2cccc(CN3CCN(c4ccc(Cl)cc4)CC3)c2)O[C@@H]2OC3(C)CCC4[C@H](C)CC[C@@H]1[C@]42OO3 (single isomer, unassigned)
Plasmodium falciparum [1]
  IC50: 13.3 nM

## C[C@H]1[C@H](OC(=O)CCC(=O)[O-])O[C@@H]2O[C@@]3(C)CC[C@H]4[C@H](C)CC[C@@H]1[C@@]24OO3.[Na+] [SODIUM ARESUNATE]
Mus musculus [3]
  ED50: 1.6 mg/kg
Mus musculus [4]
  ED90: 100 mg/kg

## C[C@H]1[C@@H](CCN2CCOCC2)O[C@@H]2OC3(C)CCC4[C@H](C)CC[C@@H]1[C@]42OO3 (single isomer, unassigned)
Plasmodium falciparum [1]
  IC50: 4.22 nM

## CCCN(CCC)CC[C@H]1O[C@@H]2O[C@]3(C)CC[C@H]4[C@H](C)CC[C@@H]([C@H]1C)[C@@]24OO3
Plasmodium falciparum [1]
  IC50: 7.51 nM

## C[C@@H]1CC[C@H]2[C@@H](C)C(=O)O[C@@H]3O[C@@]4(C)CC[C@@H]1[C@]32OO4 [ARTEMISININ]
Plasmodium falciparum [1]
  IC50: 12.5 nM

## C[C@H]1[C@@H](OCc2cccc(CN3CCN(c4ccc(F)cc4)CC3)c2)O[C@@H]2OC3(C)CCC4[C@H](C)CC[C@@H]1[C@]42OO3 (single isomer, unassigned)
Plasmodium falciparum [1]
  IC50: 12.6 nM
Plasmodium falciparum [2]
  IC50: 12.6 nM

— ChEMBL document CHEMBL1135984, “Mechanism-based design of parasite-targeted artemisinin derivatives: synthesis and antimalarial activity of new diamine containing analogues” (J Med Chem, 2002)
